# Assays:
# [1] = Cytotoxicity against human 9KB cells treated as ethanol solution; type: functional; conditions: read-out: ED50 (the source's name)
# Summary of the method: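 Compound applied as an ethanol solution; activity read out as ED50 under the general screening protocol.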
# L1210 [2] = experiment: Antileukemic activity against mouse L1210 cells allografted in female CDF1 mouse assessed as change in body weight at 6.25 mg/kg, ip administered daily for 9 days as Klucel suspension starting 24 hrs after tumor inoculation; type: functional; conditions: route intraperitoneal
# Summary of the method: (§1)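 Ascitic fluid carrying L1210 cells was inoculated ip. Compound was given ip as a Klucel (hydroxypropylcellulose) suspension in nine daily doses, starting 24 h after inoculation. Body-weight difference (treated minus control) was recorded on day 5. Survival was scored as %T/C of mean survival time.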
# L1210 [3] = experiment: Antileukemic activity against mouse L1210 cells allografted in female CDF1 mouse assessed as change in body weight at 12.5 mg/kg, ip administered daily for 9 days as Klucel suspension starting 24 hrs after tumor inoculation; type: functional; conditions: route intraperitoneal; summary of the method: as §1
# L1210 [4] = experiment: Antileukemic activity against mouse L1210 cells allografted in female CDF1 mouse assessed as change in body weight at 3.13 mg/kg, ip administered daily for 9 days as Klucel suspension starting 24 hrs after tumor inoculation; type: functional; conditions: route intraperitoneal; summary of the method: as §1
# L1210 [5] = experiment: Antileukemic activity against mouse L1210 cells allografted in female CDF1 mouse assessed as host mean survival time at 12.5 mg/kg, ip administered daily for 9 days as Klucel suspension starting 24 hrs after tumor inoculation relative to control; type: functional; conditions: route intraperitoneal
# Summary of the method: (§2)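 L1210 leukemia given as an ascitic fluid cell inoculum, ip, to mice of the strain and sex in each line. Test material was given ip for nine daily doses starting 24 h after inoculation, in a Klucel (hydroxypropylcellulose) suspension. Read-out is mean survival time as %T/C versus controls, with >125 taken as significant.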
# L1210 [6] = experiment: Antileukemic activity against mouse L1210 cells allografted in female CDF1 mouse assessed as host mean survival time at 6.25 mg/kg, ip administered daily for 9 days as Klucel suspension starting 24 hrs after tumor inoculation relative to control; type: functional; conditions: route intraperitoneal; summary of the method: as §2
# L1210 [7] = experiment: Antileukemic activity against mouse L1210 cells allografted in female CDF1 mouse assessed as host mean survival time at 3.13 mg/kg, ip administered daily for 9 days as Klucel suspension starting 24 hrs after tumor inoculation relative to control; type: functional; conditions: route intraperitoneal; summary of the method: as §2
# Mus musculus [8] = experiment: Toxicity in male CDF1 mouse allografted with mouse P388 cells assessed as animal survival at 200 mg/kg, ip administered daily for 9 days as Klucel suspension starting 24 hrs after tumor inoculation; type: organism-based; parameters: dose 200 mg/kg, route intraperitoneal; conditions: in vivo
# Summary of the method: (§3)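 P-388 leukemia ascitic fluid inoculated ip. Compound given ip as a suspension in Klucel (hydroxypropylcellulose), once daily for nine doses beginning 24 h post-inoculation. Acute toxicity assessed as toxicity-day survivors per group. Survival was followed up to 30 days, with 30-day survival counted as "cure". Follows NCI screening protocols.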
# Mus musculus [9] = experiment: Toxicity in female BDF1 mouse allografted with mouse P388 cells assessed as animal survival at 1.56 mg/kg, ip administered daily for 9 days as Klucel suspension starting 24 hrs after tumor inoculation; type: organism-based; parameters: dose 1.56 mg/kg, route intraperitoneal; conditions: in vivo; summary of the method: as §3
# Mus musculus [10] = experiment: Toxicity in female BDF1 mouse allografted with mouse P388 cells assessed as animal survival at 0.78 mg/kg, ip administered daily for 9 days as Klucel suspension starting 24 hrs after tumor inoculation; type: organism-based; parameters: dose 0.78 mg/kg, route intraperitoneal; conditions: in vivo; summary of the method: as §3
# P388 [11] = experiment: Antitumor activity against mouse P388 cells allografted in female CDF1 mouse assessed as disease cures by measuring 30-days host survival at 3.13 mg/kg, ip administered daily for 9 days as Klucel suspension starting 24 hrs after tumor inoculation relative to control; type: functional; conditions: route intraperitoneal
# Summary of the method: (§4)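 P388 leukemia given as an ascitic fluid cell inoculum, ip, to mice of the strain and sex in each line. Nine daily ip doses were given in a Klucel (hydroxypropylcellulose) suspension, starting 24 h after inoculation. Read-out is median survival time as %T/C, with >125 taken as significant; a "cure" means 30-day survival.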
# P388 [12] = experiment: Antitumor activity against mouse P388 cells allografted in female CDF1 mouse assessed as disease cures by measuring 30-days host survival at 12.5 mg/kg, ip administered daily for 9 days as Klucel suspension starting 24 hrs after tumor inoculation relative to control; type: functional; conditions: route intraperitoneal; summary of the method: as §4
# P388 [13] = experiment: Antitumor activity against mouse P388 cells allografted in male CDF1 mouse assessed as disease cures by measuring 30-days host survival at 50 mg/kg, ip administered daily for 9 days as Klucel suspension starting 24 hrs after tumor inoculation relative to control; type: functional; conditions: route intraperitoneal; summary of the method: as §4
# P388 [14] = experiment: Antitumor activity against mouse P388 cells allografted in female BDF1 mouse assessed as disease cures by measuring 30-days host survival at 1.56 mg/kg, ip administered daily for 9 days as Klucel suspension starting 24 hrs after tumor inoculation relative to control; type: functional; conditions: route intraperitoneal; summary of the method: as §4
# P388 [15] = experiment: Antitumor activity against mouse P388 cells allografted in female BDF1 mouse assessed as disease cures by measuring 30-days host survival at 0.78 mg/kg, ip administered daily for 9 days as Klucel suspension starting 24 hrs after tumor inoculation relative to control; type: functional; conditions: route intraperitoneal; summary of the method: as §4
# Mus musculus [16] = experiment: Toxicity in female CDF1 mouse allografted with mouse P388 cells assessed as animal survival at 6.25 mg/kg, ip administered daily for 9 days as Klucel suspension starting 24 hrs after tumor inoculation; type: organism-based; parameters: dose 6.25 mg/kg, route intraperitoneal; conditions: in vivo; summary of the method: as §3
# Mus musculus [17] = experiment: Toxicity in female CDF1 mouse allografted with mouse P388 cells assessed as animal survival at 3.13 mg/kg, ip administered daily for 9 days as Klucel suspension starting 24 hrs after tumor inoculation; type: organism-based; parameters: dose 3.13 mg/kg, route intraperitoneal; conditions: in vivo; summary of the method: as §3
# Mus musculus [18] = experiment: Toxicity in female CDF1 mouse allografted with mouse P388 cells assessed as animal survival at 12.5 mg/kg, ip administered daily for 9 days as Klucel suspension starting 24 hrs after tumor inoculation; type: organism-based; parameters: dose 12.5 mg/kg, route intraperitoneal; conditions: in vivo; summary of the method: as §3
# Mus musculus [19] = experiment: Toxicity in male CDF1 mouse allografted with mouse P388 cells assessed as animal survival at 100 mg/kg, ip administered daily for 9 days as Klucel suspension starting 24 hrs after tumor inoculation; type: organism-based; parameters: dose 100 mg/kg, route intraperitoneal; conditions: in vivo; summary of the method: as §3
# Mus musculus [20] = experiment: Toxicity in female CDF1 mouse allografted with mouse L1210 cells assessed as animal survival at 6.25 mg/kg, ip administered daily for 9 days as Klucel suspension starting 24 hrs after tumor inoculation measured on fifth day; type: organism-based; parameters: dose 6.25 mg/kg, route intraperitoneal; conditions: in vivo
# Summary of the method: (§5)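 L1210 leukemia passaged as ascitic fluid and inoculated ip. Test agent given ip as a Klucel (hydroxypropylcellulose) suspension, nine daily doses starting 24 h after tumor inoculation. Acute toxicity read as toxicity-day survivors per group (out of 6), recorded on day 5. Animal weight difference T − C was also recorded. Follows NCI screening protocols.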
# Mus musculus [21] = experiment: Toxicity in female CDF1 mouse allografted with mouse L1210 cells assessed as animal survival at 3.13 mg/kg, ip administered daily for 9 days as Klucel suspension starting 24 hrs after tumor inoculation measured on fifth day; type: organism-based; parameters: dose 3.13 mg/kg, route intraperitoneal; conditions: in vivo; summary of the method: as §5
# P388 [22] = experiment: Antitumor activity against mouse P388 cells allografted in male CDF1 mouse assessed as change in body weight at 25 mg/kg, ip administered daily for 9 days as Klucel suspension starting 24 hrs after tumor inoculation; type: functional; conditions: route intraperitoneal
# Summary of the method: (§6)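 Ascitic fluid carrying P388 cells was inoculated ip. Compound was given ip in nine daily doses, starting 24 h after inoculation, in Klucel (hydroxypropylcellulose) suspension or in saline with Tween-80. Body-weight difference (treated minus control) was recorded on day 5. Survival was scored as %T/C of median survival time, and 30-day survival counted as cure.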
# P388 [23] = experiment: Antitumor activity against mouse P388 cells allografted in male CDF1 mouse assessed as change in body weight at 50 mg/kg, ip administered daily for 9 days as Klucel suspension starting 24 hrs after tumor inoculation; type: functional; conditions: route intraperitoneal; summary of the method: as §6
# P388 [24] = experiment: Antitumor activity against mouse P388 cells allografted in male CDF1 mouse assessed as change in body weight at 100 mg/kg, ip administered daily for 9 days as Klucel suspension starting 24 hrs after tumor inoculation; type: functional; conditions: route intraperitoneal; summary of the method: as §6
# P388 [25] = experiment: Antitumor activity against mouse P388 cells allografted in female CDF1 mouse assessed as change in body weight at 12.5 mg/kg, ip administered daily for 9 days as Klucel suspension starting 24 hrs after tumor inoculation; type: functional; conditions: route intraperitoneal; summary of the method: as §6
# P388 [26] = experiment: Antitumor activity against mouse P388 cells allografted in female CDF1 mouse assessed as change in body weight at 3.13 mg/kg, ip administered daily for 9 days as Klucel suspension starting 24 hrs after tumor inoculation; type: functional; conditions: route intraperitoneal; summary of the method: as §6
# P388 [27] = experiment: Antitumor activity against mouse P388 cells allografted in female CDF1 mouse assessed as change in body weight at 6.25 mg/kg, ip administered daily for 9 days as Klucel suspension starting 24 hrs after tumor inoculation; type: functional; conditions: route intraperitoneal; summary of the method: as §6
# P388 [28] = experiment: Antitumor activity against mouse P388 cells allografted in male CDF1 mouse assessed as change in body weight at 200 mg/kg, ip administered daily for 9 days as Klucel suspension starting 24 hrs after tumor inoculation; type: functional; conditions: route intraperitoneal; summary of the method: as §6
# P388 [29] = experiment: Antitumor activity against mouse P388 cells allografted in female BDF1 mouse assessed as change in body weight at 1.56 mg/kg, ip administered daily for 9 days as Klucel suspension starting 24 hrs after tumor inoculation; type: functional; conditions: route intraperitoneal; summary of the method: as §6
# P388 [30] = experiment: Antitumor activity against mouse P388 cells allografted in female BDF1 mouse assessed as change in body weight at 0.78 mg/kg, ip administered daily for 9 days as Klucel suspension starting 24 hrs after tumor inoculation; type: functional; conditions: route intraperitoneal; summary of the method: as §6
# P388 [31] = experiment: Antitumor activity against mouse P388 cells allografted in female CDF1 mouse assessed as disease cures by measuring 30-days host survival at 6.25 mg/kg, ip administered daily for 9 days as Klucel suspension starting 24 hrs after tumor inoculation relative to control; type: functional; conditions: route intraperitoneal; summary of the method: as §4
smiles,measurement,setting,value
CNC(=O)OCc1c(COC(=O)NC)c(-c2ccc(F)cc2)n2c1CCC2,EC50,[1],0.22 µg/mL
same,Activity,L1210 [2],0.1 g
same,Activity,L1210 [3],0.1 g
same,Activity,L1210 [4],1.1 g
same,T/C,L1210 [5],118%
same,T/C,L1210 [6],107%
same,T/C,L1210 [7],115%
same,Activity,Mus musculus [8],Toxic
same,Activity,Mus musculus [9],Non-toxic
same,Activity,Mus musculus [10],Non-toxic
same,T/C,P388 [11],171%
same,T/C,P388 [12],153%
same,T/C,P388 [13],48%
same,T/C,P388 [14],122%
same,T/C,P388 [15],146%
same,Activity,Mus musculus [16],Non-toxic
same,Activity,Mus musculus [17],Non-toxic
same,Activity,Mus musculus [18],Non-toxic
same,Activity,Mus musculus [19],Toxic
same,Activity,Mus musculus [20],Non-toxic
same,Activity,Mus musculus [21],Non-toxic
same,Activity,P388 [22],-2 g
same,Activity,P388 [23],-3.4 g
same,Activity,P388 [24],-1.5 g
same,Activity,P388 [25],-3.3 g
same,Activity,P388 [26],-0.3 g
same,Activity,P388 [27],-1 g
same,Activity,P388 [28],-1.5 g
same,Activity,P388 [29],0 g
same,Activity,P388 [30],0.9 g
same,T/C,P388 [31],145%
